High-throughput results: PubChem BioAssay, Sanford-Burnham Center for Chemical Genomics
Scp-1 inhibitor: Scp-1 phosphatase inhibitors, primary screen, biochemical, colorimetric, uHTS. Carboxy-terminal domain RNA polymerase II polypeptide A small phosphatase 1 (Homo …. Recombinant Scp1, phosphopeptide, malachite green phosphate absorbance. inhibition, % at 20 µM. hit rate 0.88% among 340,000. AID 493091, 2011;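 active means inhibition above about 50% at 20 µM, limit read from the data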;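 further: plate controls were DMSO wells with enzyme for no effect and wells lacking enzyme for full effect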
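Test system: SCP-1 phosphatase catalytic domain, residues 76-261; measured by: colorimetric phosphate reagent with accelerator and stabiliser, absorbance at 630 nm; timing: enzyme reaction 45 min at room temperature, colour 5 min, stabilisation 30 min; also added: Phosphorylated 17-residue peptide substrate; compound dosing: one concentration, 20 µM, with 1.0% DMSO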
SUMO1-SIM PPI: modulators of SUMO1 protein-protein interactions, primary screen, biochemical, uHTS; Small ubiquitin-related modifier 1 (Homo sapiens), P63165; hit rate 0.33% among 360,000; SUMO1 binding to a labelled peptide, TR-FRET, 1 h; AID 602429, 2012; inhibition, % at 20 µM; in the data active means inhibition above about 37%
DNMT1 inh: human DNMT1 methyltransferase inhibitors, primary screen, biochemical, molecular beacon, fluorescence, HinP1I cleavage, uHTS; DNA (cytosine-5)-methyltransferase 1 (Homo sapiens), P26358; hit rate 0.83% among 360,000; AID 588458, 2011; inhibition (reported as % activation of signal), % at 10 µM; in the data active means inhibition above about 50%
STEP inh: STEP phosphatase inhibitors, primary screen, biochemical, fluorescence intensity, uHTS. Tyrosine-protein phosphatase non-receptor type 5 (Homo sapiens), P54829. recombinant STEP, OMFP fluorogenic substrate. inhibition, % at 20 µM. hit rate 0.25% among 360,000. AID 588621, 2011;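 active means inhibition at 20 µM, scaled per plate between control wells, above about 37%, limit read from the data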;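 further: 0% = DMSO with enzyme and substrate and 100% = substrate only without enzyme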
Target sequence (P54829 whole entry, looked up): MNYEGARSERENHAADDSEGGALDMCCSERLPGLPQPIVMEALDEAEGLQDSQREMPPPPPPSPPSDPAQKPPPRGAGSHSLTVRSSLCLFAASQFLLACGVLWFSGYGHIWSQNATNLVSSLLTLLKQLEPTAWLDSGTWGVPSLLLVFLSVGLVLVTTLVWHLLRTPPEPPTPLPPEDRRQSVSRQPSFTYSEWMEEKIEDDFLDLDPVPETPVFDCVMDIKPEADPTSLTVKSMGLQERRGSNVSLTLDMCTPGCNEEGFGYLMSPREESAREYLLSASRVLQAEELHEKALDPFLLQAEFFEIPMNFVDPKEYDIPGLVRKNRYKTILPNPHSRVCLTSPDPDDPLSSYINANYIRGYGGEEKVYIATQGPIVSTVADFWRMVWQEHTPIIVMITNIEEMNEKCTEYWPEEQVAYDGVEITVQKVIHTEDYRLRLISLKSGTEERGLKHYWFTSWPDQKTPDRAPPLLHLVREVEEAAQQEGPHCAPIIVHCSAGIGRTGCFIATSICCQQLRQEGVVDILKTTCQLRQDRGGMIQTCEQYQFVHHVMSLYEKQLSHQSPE
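Material: STEP (striatal-enriched tyrosine phosphatase) enzyme, cell-free | Medium: 50 mM Bis-Tris pH 6.0 with 2.5 mM DTT and 0.005% Tween 20 | Read-out: Percent inhibition scaled to no-enzyme and uninhibited-enzyme controls, plate-pattern corrected | Signal: Fluorescence read at 480 nm ex / 540 nm em | Times: 20 min reaction, room temperature, in the dark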
LMPTP inh: LMPTP phosphatase inhibitors, primary screen, biochemical, fluorescence intensity, uHTS; hit rate 0.22% among 360,000; recombinant LMPTP-A, OMFP fluorogenic substrate; inhibition, % at 20 µM; AID 651560, 2012; Low molecular weight phosphotyrosine protein phosphatase (Homo sapiens), P24666;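 active means compounds that cut the enzyme signal by at least half of the control window in the single-dose screen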;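 further: plate controls were DMSO wells with enzyme plus substrate for no effect and substrate without enzyme for full effect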
Target sequence (P24666 whole entry, looked up): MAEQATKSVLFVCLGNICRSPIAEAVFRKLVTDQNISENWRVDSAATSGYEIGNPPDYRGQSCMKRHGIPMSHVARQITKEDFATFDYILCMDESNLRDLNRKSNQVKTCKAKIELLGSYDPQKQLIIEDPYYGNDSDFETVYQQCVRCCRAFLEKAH
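Test system: LMPTP-A phosphatase enzyme. Amount: LMPTP-A at 0.625 nM final in the reaction. Reagent: OMFP substrate, 400 µM final. Times: 50 min at room temperature. Signal: endpoint fluorescence intensity from OMFP dephosphorylation. Read-out basis: % inhibition. Benchmarks: no-enzyme and uninhibited controls.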
Scp-1 conf: Scp-1 phosphatase inhibitors, retest, confirmation, biochemical, colorimetric, single concentration | inhibition, % at 20 µM | AID 540281, 2011 | shares compounds with Scp-1 inhibitor | recombinant SCP-1 catalytic domain, phosphate release, malachite green absorbance | hit rate 61% among 2,500;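 further: plate controls were DMSO with enzyme for no effect and buffer wells lacking enzyme for full effect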
Scp-1 MG ctr: colorimetric readout interference by compounds, confirmation, artefact control for Scp-1 inhibitor project, biochemical, single concentration | shares compounds with Scp-1 inhibitor | Colorimetric interference counterscreen, malachite green absorbance 630 nm | apparent inhibition (interference), % at 20 µM | 2,500 tested, under 10 active | AID 540313, 2011;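 further: compounds added after enzyme reaction finished so only phosphate colour detection is probed; plate controls were DMSO wells with completed Scp-1 reaction for no effect and substrate wells lacking enzyme for full effect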
Scp1 DSF: Scp-1 binding by thermal shift, confirmation, orthogonal assay for Scp-1 inhibitor project, biophysical, differential scanning fluorimetry; shares compounds with Scp-1 inhibitor; thermal shift relative to vanadate control, % at 40 µM; AID 540329, 2011; Recombinant SCP1, Sypro Orange thermal shift Tm; hit rate 25% among 1,500;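 active means substances whose mean melting-temperature shift, as a percentage of the reference inhibitor's shift, reaches about 5.3%, limit read from the data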;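 further: 0% = Tm of DMSO wells and 100% = Tm with sodium orthovanadate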
Numbers without * were called inactive; nt = no result given. Compounds with a hit are over-represented: about 1.7% of the library has one in this group of screens.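 How the source made its calls, unless noted: active means inhibition of at least 30% at 20 µM; inactive means the rest.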

SMILES	Scp-1 inhibitor	SUMO1-SIM PPI	DNMT1 inh	STEP inh	LMPTP inh	Scp-1 conf	Scp-1 MG ctr	others
C=CCn1c(SCc2nc3sc(C(=O)O)c(C)c3c(=O)[nH]2)nnc1-c1ccc(C(C)(C)C)cc1	69.2*	16.0	10.5	8.2	0.5	54.7*	-14.2	Scp1 DSF=1.2
CCOc1ccccc1NC(=O)CCS(=O)(=O)c1ccc(Br)cc1	92.2*	56.6*	104.6*	38.9	1.2	66.9*	-16.2	Scp1 DSF=-16.0
Cc1nc2nc3c(c(=O)n2[nH]1)CCC3	-2.0	2.2	3.4	3.0	-1.2	nt	nt
CC(=O)Nc1cccc(/C(C)=N/NC(=O)c2ccc(NS(=O)(=O)c3cccs3)cc2)c1	64.2*	1.2	3.0	-1.0	-1.7	-17.8	-12.0
COc1ccccc1N1CCN(C(=O)c2ccc3[nH]c4c(c3c2)CCCC4)CC1	8.0	-3.0	-2.4	2.2	0.1	nt	nt
COCCNc1oc(-c2ccccc2Cl)nc1S(=O)(=O)c1ccc(C)cc1	0.0	1.8	-2.2	-2.9	-0.2	nt	nt
Cc1cc(C)nc(SCC(=O)NNS(=O)(=O)c2ccc(C#N)cc2)n1	54.5*	15.2	15.6	1.3	-0.7	62.0*	3.1	Scp1 DSF=-4.3
O=C(O)CCN1C(=O)c2ccc(NC(=O)C(c3ccccc3)c3ccccc3)cc2C1=O	67.2*	-19.0	2.6	-0.7	0.4	-10.6	-15.8
NC(=O)c1c(NC(=O)Cn2nc(C(=O)O)c3ccccc3c2=O)sc2c1CCCC2	-5.6	9.7	4.8	-2.4	1.2	nt	nt
C/C(N)=C(/C#N)C(=O)CN1C(=O)NC(Cc2c[nH]c3ccccc23)C1=O (stereo unspecified)	65.3*	11.1	17.2	11.8	7.0	59.9*	-11.2	Scp1 DSF=2.2
Cc1ccc2nc(SCC(=O)Nc3ccc(C)c(Cl)c3)nc(=O)n2c1	-4.2	-1.9	1.2	1.5	-0.2	nt	nt
CC(=O)c1cccc(NC(=O)COc2cc3oc(=O)c(CC(C)O)c(C)c3cc2Cl)c1 (stereo unspecified)	50.8*	-6.2	8.6	-0.8	2.7	46.4*	-12.9	Scp1 DSF=-20.4
Cc1cccc(Nc2nc(-c3ccc(O)cc3O)cs2)n1	0.1	0.1	-21.8	0.3	2.3	nt	nt
COc1ccccc1N1CCN(C(=O)c2cc3c(s2)CCC3)CC1	85.2*	-0.4	36.7	6.7	18.8	20.4	-14.8
CC1CC(CC(=O)Nc2nc(-c3ccccc3)cs2)C(=O)O1 (stereo unspecified)	-3.9	2.0	8.4	3.4	-1.5	-10.5	-4.9
CC1(C(=O)NCCc2c[nH]c3ccccc23)CCN1CC1CCCCC1 (stereo unspecified)	nt	-5.4	-0.9	-0.4	-1.0	nt	nt
Cc1cc(C)c(-n2c(SCC(=O)N3CCOCC3)n[nH]c2=O)c(C)c1	-3.7	2.2	3.3	1.4	1.2	nt	nt
Cc1nc2ccc(C(=O)O)cc2c2c1CC(C)S2 (stereo unspecified)	79.1*	16.0	54.3*	6.9	-0.1	60.7*	-9.5	Scp1 DSF=4.2
COc1ccc(N(C)S(=O)(=O)c2cccc(C(=O)NCc3ccc(C)cc3)c2)cc1	-8.2	6.0	-2.7	-2.5	0.6	nt	nt
CCCC(C)NC(=O)c1c2c(nc3ccccc13)CCC2 (stereo unspecified)	20.5	12.0	28.9	0.5	-0.5	nt	nt
CCOc1cc(/C=C2\C(=N)N3N=CSC3=NC2=O)ccc1OS(=O)(=O)c1ccccc1	-1.6	8.6	3.6	-0.1	0.8	nt	nt
Cc1cc(OCC(=O)OCC(=O)N2c3ccccc3NC(=O)C2(C)C)ccc1Cl	59.8*	9.2	33.1	-0.9	7.1	57.2*	-18.9	Scp1 DSF=0.7
CCOC(=O)c1[nH]c(C)c(C(=O)OCC(=O)N2CCc3ccccc32)c1C	-6.5	6.3	-4.3	1.4	-0.4	nt	nt
CCC(=O)N(C)C[C@@H]1Oc2ncc(Br)cc2C(=O)N([C@H](C)CO)C[C@H]1C	nt	4.2	2.6	0.9	-2.3	nt	nt
Cc1cc(=O)n2ncnc2n1COCCO	2.6	3.0	1.7	2.4	0.6	nt	nt
SMILES	Scp-1 inhibitor	SUMO1-SIM PPI	DNMT1 inh	STEP inh	LMPTP inh	Scp-1 conf	Scp-1 MG ctr	others
O=C(O)CSc1nc2sc3c(c2c(=O)n1-c1ccccc1)CCC3	11.0	4.5	13.1	-0.3	-1.0	nt	nt
C[N+]1(C2CCC3CCCC2C3O)CCCC1 (stereo unspecified)	92.8*	2.0	3.0	-3.4	-1.1	76.1*	-15.8	Scp1 DSF=-23.9
C=CCNc1nc(C(=O)OCC(=O)Nc2ccc(S(N)(=O)=O)cc2)cs1	58.2*	-0.6	-4.0	3.1	13.1	65.4*	-9.8	Scp1 DSF=-1.6
COc1ccc(/C=N/NC(=O)CCn2c3ccccc3c3ccccc32)cc1O	56.2*	-6.0	-6.4	-3.3	2.7	-19.4	-14.2
Cc1ccc(S(=O)(=O)Nc2ccsc2C#N)cc1	4.5	8.9	7.3	-3.5	-2.1	nt	nt
CCc1noc(C)c1C(=O)N1CCN(S(=O)(=O)c2c(C)cc(C)cc2C)CC1	-15.0	-39.8	-6.8	-0.6	-9.1	nt	nt
COc1ccc(-c2noc(CCC(=O)N3CCN(c4cccc(OC)c4)CC3)n2)cc1	1.3	4.4	2.8	0.6	-0.2	nt	nt
CCOC(=O)N1CCC(N2CC34C=CC(O3)C(C(=O)Nc3ccc(F)cc3)C4C2=O)CC1 (stereo unspecified)	90.2*	3.5	-0.8	-1.1	-0.2	-4.0	-10.1
Cc1cccc(NC(=O)COc2ccc(/C=C\c3[nH]c(=O)[nH]c(=O)c3[N+](=O)[O-])cc2)c1	78.7*	19.9	13.3	20.6	55.2*	73.7*	-14.0	Scp1 DSF=5.5*
